The results in this text go back to ChEMBL document CHEMBL1154234, “Cytotoxic constituents of Soymida febrifuga from Myanmar” (J Nat Prod, 2009).

One may read the IC50 as the concentration needed to halve the response being measured. A higher IC50 goes with a need for much substance.

What all share (assay type): functional, cell-based
In assay [1] the test system is PANC-1. The experiment in a line: Cytotoxicity against human PANC1 cells in nutrient-deprived condition after 24 hrs by WST8 assay. A digest of the protocol:
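PANC-1 seeded 2 × 10^4/well in DMEM, 24 h at 37 °C, 5% CO2; washed with PBS and switched to nutrient-deprived medium (or DMEM) with serial dilutions for 24 h. After PBS wash, DMEM with 10% WST-8 added for 3 h, absorbance at 450 nm. Viability vs blank and untreated control from three wells; PC50 reported.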

Assay [2] relates to HT-1080. The experiment in a line: Cytotoxicity against human HT1080 cells after 72 hrs by MTT assay. As to conditions: HT-1080, 72 h. The method in brief:
(§1)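 Cells grown in MEMR with 10% FBS, 0.1% NaHCO3 and 1% antibiotic antimycotic; seeded 2 × 10^3/well and left 24 h at 37 °C, 5% CO2 to attach. Graded concentrations then added in medium for 72 h; MTT (0.5 mg/mL) for 2 h, formazan taken up in DMSO, absorbance at 550 nm. IC50 from means of three wells.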
For orientation: Formazan colour is commonly taken as a measure of viable cells.

The subject of assay [3] is A549. As to the kind of experiment: Cytotoxicity against human A549 cells after 72 hrs by MTT assay. As to conditions: A549, 72 h. The method in brief: as §1
Assay [4] relates to HeLa. The experiment in a line: Cytotoxicity against human HeLa cells after 72 hrs by MTT assay. The method in brief:
as §1

Assay [5] is described as follows: Cytotoxicity against mouse Colon 26-L5 cells after 72 hrs by MTT assay. The method in brief:
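Murine colon 26-L5 cells kept in RPMI 1640 with 10% FBS, 0.1% NaHCO3, 1% antibiotic antimycotic. Plated at 2 × 10^3/well, 24 h attachment at 37 °C, 5% CO2, then varying concentrations for 72 h. Read-out: MTT (0.5 mg/mL) 2 h, DMSO extraction, 550 nm; IC50 from means of three wells.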

Assay [6] can be described thus: Cytotoxicity against mouse B16-BL6 cells after 72 hrs by MTT assay. As to conditions: B16-BL6, 72 h. The method in brief:
as §1

`O=C(CCc1ccc(O)cc1O)c1ccc(O)cc1` gave a PC50 in assay [1] greater than 100 µM. Besides, the IC50 in assay [2], in assay [3], in assay [4], in assay [5] and in assay [6] was greater than 100 µM throughout.
With `O=C1C[C@@H](c2ccccc2)Oc2cc(O)cc(O)c21` [PINOCEMBRIN], in assay [1], the PC50 amounted to 72.9 µM. Besides, the IC50 was 72.8 µM in assay [2]; greater than 100 µM in assay [3]; greater than 100 µM in assay [4]; 71 µM in assay [5]; greater than 100 µM in assay [6].
Consider `Oc1ccc(C[C@H]2COc3cc(O)ccc3C2)cc1`, for which the PC50 in assay [1] was determined as 79 µM. Also, the IC50 is 79.6 µM in assay [2]; greater than 100 µM in assay [3]; greater than 100 µM in assay [4]; 44.5 µM in assay [5]; greater than 100 µM in assay [6].
On to `O=C(O)c1ccc(O)cc1` [PARABEN], for which, in assay [1], the PC50 was greater than 100 µM. Besides, the IC50 is greater than 100 µM in assay [2]; greater than 100 µM in assay [3]; 36.2 µM in assay [4]; 33.3 µM in assay [5]; 63.3 µM in assay [6].
`O=C(/C=C/c1ccccc1O)c1ccc(O)cc1O`: the PC50 in assay [1] is greater than 100 µM. Besides, the IC50 in assay [2] is 40.4 µM; in assay [3] it was 89.9 µM; in assay [4], 89.1 µM; in assay [5], 28.9 µM; in assay [6], greater than 100 µM.
In assay [1], `COc1ccc(CCC(=O)c2ccc(O)cc2)c(OC)c1` registered a PC50 of 83.2 µM. Besides, the IC50 in assay [2] is greater than 100 µM; in assay [3] it was 89.5 µM; in assay [4] it was greater than 100 µM; in assay [5], 32.2 µM; in assay [6] it was 55.5 µM.
The compound `COc1cc2c(cc1O)C[C@@H](Cc1ccc(O)cc1)CO2` came in with a PC50 in assay [1] of 63 µM. In addition, the IC50 in assay [2] was determined as 17.5 µM; in assay [3], 19.1 µM; in assay [4], 37.8 µM; in assay [5], 22.2 µM; in assay [6], 75.4 µM.
With `O=C1c2ccc(O)cc2OC[C@H]1Cc1ccc(O)cc1`, in assay [1], the PC50 is greater than 100 µM. The IC50 was greater than 100 µM in assay [2]; greater than 100 µM in assay [3]; greater than 100 µM in assay [4]; 69.3 µM in assay [5]; 99.6 µM in assay [6].
Consider `O=C1c2c(O)cc(O)cc2OC[C@H]1Cc1ccc(O)cc1`, for which the PC50 in assay [1] was greater than 100 µM. The IC50 in assay [2] was greater than 100 µM; in assay [3] it was greater than 100 µM; in assay [4], greater than 100 µM; in assay [5], 57.8 µM; in assay [6], greater than 100 µM.
For `Oc1ccc([C@H]2CCc3ccc(O)cc3O2)cc1` [TUPICHINOL C], the PC50 in assay [1] was greater than 100 µM. For the same compound, the half-maximal inhibitory concentration (IC50) was 50.1 µM in assay [2]; 94 µM in assay [3]; 93.4 µM in assay [4]; 43.9 µM in assay [5]; greater than 100 µM in assay [6].
For `O=c1[nH]cc(F)c(=O)[nH]1` [FLUOROURACIL], the half-inhibitory concentration (IC50) was determined as 8.58 µM in assay [2]; 5.91 µM in assay [3]; 0.44 µM in assay [4]; 0.41 µM in assay [5]; 7.39 µM in assay [6].
Regarding `COc1ccc(C(=O)CCc2c(OC)cc(O)cc2OC)cc1`, the PC50 in assay [1] turned out to be 85.7 µM. The IC50 was greater than 100 µM in assay [2]; greater than 100 µM in assay [3]; greater than 100 µM in assay [4]; 68.1 µM in assay [5]; 70.1 µM in assay [6].
In turn, `COc1cc(O)c(C)c2c1CC[C@H](c1ccc(O)cc1)O2` returned a PC50 in assay [1] of 70.1 µM. The IC50 in assay [2] came to 37 µM; in assay [3] it was 35.5 µM; in assay [4], 74 µM; in assay [5], 59.1 µM; in assay [6] it was 89.1 µM.
For the compound `COc1cc(O)ccc1C(=O)/C=C/c1ccc(O)cc1`, in assay [1], the PC50 is greater than 100 µM. Moreover, the IC50 worked out at 26.7 µM in assay [2]; 66.5 µM in assay [3]; 33.3 µM in assay [4]; 14.1 µM in assay [5]; 49.9 µM in assay [6].
In turn, `COc1c(O)cc2c(c1O)C(=O)[C@H](Cc1ccc(O)cc1)CO2` came in with a PC50 in assay [1] greater than 100 µM. For the same compound, the IC50 in assay [2] is 96.2 µM; in assay [3] it was greater than 100 µM; in assay [4] it was greater than 100 µM; in assay [5], 89.5 µM; in assay [6], greater than 100 µM.
In turn, `COc1ccc(CCC(=O)c2ccc(O)cc2)c(O)c1` showed a PC50 in assay [1] greater than 100 µM. Moreover, the IC50 was greater than 100 µM in assay [2]; 12 µM in assay [3]; 46.1 µM in assay [4]; 81.4 µM in assay [5]; 57.8 µM in assay [6].
With `COc1ccc(C[C@@H]2COc3cc(O)cc(O)c3C2=O)cc1`, the PC50 in assay [1] (Homo sapiens, PANC-1, 24 h) was greater than 100 µM. Besides, the IC50 in assay [2] was greater than 100 µM; in assay [3], greater than 100 µM; in assay [4] it was greater than 100 µM; in assay [5], 30.6 µM; in assay [6] it was 64.3 µM.
In turn, `COc1cc2cc(Cc3ccc(O)cc3)c(=O)oc2cc1O` registered a PC50 in assay [1] of 86.7 µM. Further, the IC50 in assay [2] was 40.3 µM; in assay [3], 88.1 µM; in assay [4], 69.5 µM; in assay [5] it was 61.8 µM; in assay [6], greater than 100 µM.
Compound `COc1cc(O)cc2c1OC[C@H](Cc1ccc(O)cc1)C2` gave a PC50 in assay [1] greater than 100 µM. Moreover, the IC50 in assay [2] was 70.2 µM; in assay [3], greater than 100 µM; in assay [4] it was 65.6 µM; in assay [5], 49.5 µM; in assay [6] it was greater than 100 µM.
`COc1ccc2c(c1)O[C@H](c1ccc(O)cc1)CC2` returned a PC50 in assay [1] of 74 µM. Besides, the IC50 in assay [2] is greater than 100 µM; in assay [3] it was greater than 100 µM; in assay [4], greater than 100 µM; in assay [5], 52.8 µM; in assay [6], 40.8 µM.
As for `COc1cc(O)cc(OC)c1CCC(=O)c1ccc(O)cc1`, in assay [1], the PC50 is 69.7 µM. Also, the IC50 amounted to 67.2 µM in assay [2]; 42.9 µM in assay [3]; 49 µM in assay [4]; 40.2 µM in assay [5]; 84.4 µM in assay [6].
In the case of `COc1cccc2c1C(=O)c1c(O)c3c(c(O)c1C2=O)C[C@@](O)(C(=O)CO)C[C@@H]3O[C@H]1C[C@H](N)[C@H](O)[C@H](C)O1` [DOXORUBICIN], the concentration for half-maximal inhibition (IC50) in assay [2] was determined as 0.41 µM; in assay [3], 0.84 µM; in assay [5] it was 3.12 µM; in assay [6] it was 3.07 µM.
In the case of `COc1cc(/C=C/c2ccc(O)cc2)cc(OC)c1` [PTEROSTILBENE], the PC50 in assay [1] is 44.4 µM. For the same compound, the IC50 in assay [2] was found to be 93.4 µM; in assay [3], 71.7 µM; in assay [4], 9.43 µM; in assay [5] it was 2.96 µM; in assay [6] it was 15.9 µM.
In the case of `COc1cc(O)cc(/C=C/c2ccc(O)cc2)c1`, the PC50 in assay [1] turned out to be 71.4 µM. The half-inhibitory concentration (IC50) in assay [2] was 89.1 µM; in assay [3] it was 91.8 µM; in assay [4], 48.4 µM; in assay [5] it was 35.8 µM; in assay [6] it was greater than 100 µM.
`Cc1c(O)ccc2c1O[C@@H](c1ccc(O)cc1)CC2` gave a PC50 in assay [1] of 85.8 µM. Besides, the IC50 in assay [2] amounted to 24.1 µM; in assay [3], 39.7 µM; in assay [4], 89.2 µM; in assay [5] it was 40.2 µM; in assay [6] it was 98.9 µM.
In assay [1], `O=C(/C=C/c1ccccc1)c1ccc(O)cc1O` [2',4'-DIHYDROXYCHALCONE] came in with a PC50 of 19 µM. For the same compound, the IC50 in assay [2] was 17 µM; in assay [3] it was 23.2 µM; in assay [4] it was 24.4 µM; in assay [5], 4.71 µM; in assay [6] it was greater than 100 µM.
In assay [1], `COc1cc(C(O)C(O)CO)ccc1O` (centres undefined) [GUAIACYL GLYCEROL] returned a PC50 greater than 100 µM. The IC50 in assay [2] is greater than 100 µM; in assay [3], greater than 100 µM; in assay [4] it was greater than 100 µM; in assay [5], 96.9 µM; in assay [6], greater than 100 µM.
